# Measured values of several laboratories.
# Lines come from different studies, so protocols differ.
# Target: Inhibitor of nuclear factor kappa-B kinase subunit beta (IKBKB, Homo sapiens, UniProt O14920)
# One construct used (O14920 1-756): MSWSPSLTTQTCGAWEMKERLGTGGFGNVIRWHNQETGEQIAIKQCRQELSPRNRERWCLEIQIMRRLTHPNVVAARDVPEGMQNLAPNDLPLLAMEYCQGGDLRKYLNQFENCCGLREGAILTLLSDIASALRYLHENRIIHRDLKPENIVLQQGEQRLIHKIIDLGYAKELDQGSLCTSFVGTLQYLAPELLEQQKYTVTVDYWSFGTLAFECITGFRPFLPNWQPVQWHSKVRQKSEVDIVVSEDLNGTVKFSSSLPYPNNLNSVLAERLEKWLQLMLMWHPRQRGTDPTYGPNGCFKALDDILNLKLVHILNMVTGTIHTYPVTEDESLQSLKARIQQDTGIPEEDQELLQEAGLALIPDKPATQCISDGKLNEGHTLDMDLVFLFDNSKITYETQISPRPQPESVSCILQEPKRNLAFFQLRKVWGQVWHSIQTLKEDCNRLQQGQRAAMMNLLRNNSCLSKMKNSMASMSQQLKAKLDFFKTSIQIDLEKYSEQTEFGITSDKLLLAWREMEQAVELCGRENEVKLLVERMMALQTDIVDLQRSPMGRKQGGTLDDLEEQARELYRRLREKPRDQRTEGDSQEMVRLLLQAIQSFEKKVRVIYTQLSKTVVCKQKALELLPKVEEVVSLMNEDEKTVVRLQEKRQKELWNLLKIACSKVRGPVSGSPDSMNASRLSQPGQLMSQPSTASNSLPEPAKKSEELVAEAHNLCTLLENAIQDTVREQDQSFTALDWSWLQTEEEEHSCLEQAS
SMILES,assay,setting,quantity,value
CCCCC(=O)Nc1ccc(-c2ccc3ncn(CCC)c(=O)c3c2)cn1,"binding, competition with immobilised ligand",0.5 µM,remaining binding,100%
N#Cc1ccc(NC(=O)Nc2ccccc2)cc1,"cell-free assay, competition with immobilised ligand",25 µM,remaining binding,100%
CO[C@@H]1[C@H](N(C)C(=O)c2ccccc2)C[C@H]2O[C@]1(C)n1c3ccccc3c3c4c(c5c6ccccc6n2c5c31)C(=O)NC4,"enzyme activity, inhibitor",1 µM,inhibition,13%
Cc1ccc(NC(=O)c2ccnc(C(F)(F)F)c2)cc1-c1cc(OCCO)nc(N2CCOCC2)c1,"binding, competition with immobilised ligand",1 µM,remaining binding,97%
C=CC(=O)N1CCC[C@@H](n2nc(-c3ccc(Oc4ccccc4)cc3)c3c(N)ncnc32)C1,"enzyme activity, inhibitor",1 µM,inhibition,30%
CN1CCN(C(=O)c2ccc(NC(=O)Nc3ccc(N(C)c4ccnc(Nc5ccc(CS(C)(=O)=O)cc5)n4)cc3)cc2)CC1,"binding, competition with immobilised ligand",1 µM,remaining binding,70%
COc1ccc2oc(-c3ccc4nc(N)oc4c3)c/c(=N\c3ccccc3NC(=O)CCN)c2c1,binding,1 µM,remaining binding,102%
C#Cc1cnc(Nc2ccnc(CO)c2)nc1Nc1ccccc1S(C)(=O)=NC#N (centres unmarked),cell-free assay,1 µM,remaining signal,97%
